Test results published in publication PMC10147382 (ACS chemical neuroscience, 2022).
pEC50, pKi: −log10 of the molar value. “And” between values parts separate entries of the source, which are not always exact repeats. Identical values can stand only once. Like-named read-outs stand apart in the source and are kept apart here.

What was measured:
[1] = test system: mice; test: Head twitch response; format: in vivo, mouse; settings: for HTR response: 15 min period
[2] = target: T1, 5-HT2B receptor (Homo sapiens, UniProt P41595); test: G protein; format: cell-based
T1 sequence (P41595 whole entry): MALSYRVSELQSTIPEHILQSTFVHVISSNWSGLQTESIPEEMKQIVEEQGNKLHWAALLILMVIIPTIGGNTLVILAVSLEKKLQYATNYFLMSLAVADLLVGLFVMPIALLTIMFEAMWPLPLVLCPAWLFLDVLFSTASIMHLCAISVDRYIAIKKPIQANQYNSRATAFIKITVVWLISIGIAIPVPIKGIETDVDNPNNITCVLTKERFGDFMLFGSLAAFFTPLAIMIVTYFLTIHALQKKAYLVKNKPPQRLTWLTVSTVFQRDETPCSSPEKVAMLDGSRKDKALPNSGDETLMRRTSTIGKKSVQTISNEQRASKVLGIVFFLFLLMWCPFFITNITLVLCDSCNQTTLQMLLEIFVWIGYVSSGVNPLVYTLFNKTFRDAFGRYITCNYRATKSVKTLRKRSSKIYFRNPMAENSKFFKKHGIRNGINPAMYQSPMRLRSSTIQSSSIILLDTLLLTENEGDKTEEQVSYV

[3] = target: T2, 5-HT2A receptor (Homo sapiens, UniProt P28223); test: G protein; format: cell-based; settings: for decrease in potency versus the alpha-methyl (DOx) counterpart: Gq dissociation (Gq versus G11 for Ariadne/DOM)
Target sequence in this assay (P28223 whole entry): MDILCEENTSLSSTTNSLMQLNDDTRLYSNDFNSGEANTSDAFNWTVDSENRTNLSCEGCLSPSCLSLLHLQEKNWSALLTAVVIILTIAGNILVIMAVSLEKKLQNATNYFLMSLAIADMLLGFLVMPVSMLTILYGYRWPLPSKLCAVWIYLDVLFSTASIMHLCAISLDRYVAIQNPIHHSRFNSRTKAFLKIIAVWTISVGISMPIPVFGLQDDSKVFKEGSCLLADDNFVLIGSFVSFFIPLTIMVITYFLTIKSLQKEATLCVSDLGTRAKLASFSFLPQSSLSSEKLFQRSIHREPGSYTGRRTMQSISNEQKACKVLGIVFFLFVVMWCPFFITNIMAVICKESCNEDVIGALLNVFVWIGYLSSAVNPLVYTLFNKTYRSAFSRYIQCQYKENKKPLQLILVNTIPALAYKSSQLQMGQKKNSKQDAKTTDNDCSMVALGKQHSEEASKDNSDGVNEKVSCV

[4] = target: T2, 5-HT2A receptor; test: β-arrestin2 recruitment BRET assay; format: cell-based; settings: for efficacy: normalized to 5-HT
Target sequence in this assay (P32121 whole entry): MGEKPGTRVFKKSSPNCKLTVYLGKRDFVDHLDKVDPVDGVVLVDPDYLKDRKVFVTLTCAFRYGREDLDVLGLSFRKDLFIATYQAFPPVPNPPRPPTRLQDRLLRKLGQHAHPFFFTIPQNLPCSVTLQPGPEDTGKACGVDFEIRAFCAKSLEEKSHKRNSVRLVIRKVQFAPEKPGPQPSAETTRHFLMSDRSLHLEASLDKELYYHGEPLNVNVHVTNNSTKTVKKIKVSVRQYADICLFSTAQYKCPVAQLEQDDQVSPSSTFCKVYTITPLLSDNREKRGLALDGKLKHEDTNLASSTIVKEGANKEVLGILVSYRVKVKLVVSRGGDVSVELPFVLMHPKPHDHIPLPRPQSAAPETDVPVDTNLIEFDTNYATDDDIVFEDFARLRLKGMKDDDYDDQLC
Target sequence in this assay (P28223 whole entry): as the sequence (P28223 whole entry) above

[5] = test system: 5-HT2A receptors; settings: cited from earlier work
[6] = test system: 5-HT2A receptors; settings: cited from earlier work; remark: listed apart in the source
[7] = target: T2, 5-HT2A receptor; test: Radioligand displacement assay; format: binding; settings: standard radioligand 125I-DOI
Target sequence in this assay (P28223 whole entry): as above

[8] = target: T2, 5-HT2A receptor; test: Calcium flux assay; format: cell-based
In short: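 Flp-In 293 T-Rex cells stably carry tetracycline-inducible human 5-HT2A or 5-HT2C. Expression is induced with tetracycline (2 ug/mL) the day before, with about 7,500 cells/well in 1% dialyzed FBS. Cells are loaded with Fluo-4 Direct for 1 h at 37°C in HBSS/20 mM HEPES pH 7.4 with 2.5 mM probenecid, then held 15 min at RT. Fluorescence is read 10 s baseline, then 5-10 min after drug. Peak fold-over-basal or AUC is normalized to % 5-HT, with EC50/Emax from nonlinear regression.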
Target sequence in this assay (P28223 whole entry): as above

[9] = test system: humans; settings: cited from earlier work
[10] = target: dopamine 1 receptor (Homo sapiens, UniProt P21728); test: Activity at other aminergic receptors
[11] = test system: rats; settings: cited from earlier work
[12] = target: dopamine transporter (DAT) (Homo sapiens, UniProt Q01959); test: SafetyScreen44 broad screen; format: binding; settings: 10 uM
Sequence of dopamine transporter (DAT) (Q01959 whole entry): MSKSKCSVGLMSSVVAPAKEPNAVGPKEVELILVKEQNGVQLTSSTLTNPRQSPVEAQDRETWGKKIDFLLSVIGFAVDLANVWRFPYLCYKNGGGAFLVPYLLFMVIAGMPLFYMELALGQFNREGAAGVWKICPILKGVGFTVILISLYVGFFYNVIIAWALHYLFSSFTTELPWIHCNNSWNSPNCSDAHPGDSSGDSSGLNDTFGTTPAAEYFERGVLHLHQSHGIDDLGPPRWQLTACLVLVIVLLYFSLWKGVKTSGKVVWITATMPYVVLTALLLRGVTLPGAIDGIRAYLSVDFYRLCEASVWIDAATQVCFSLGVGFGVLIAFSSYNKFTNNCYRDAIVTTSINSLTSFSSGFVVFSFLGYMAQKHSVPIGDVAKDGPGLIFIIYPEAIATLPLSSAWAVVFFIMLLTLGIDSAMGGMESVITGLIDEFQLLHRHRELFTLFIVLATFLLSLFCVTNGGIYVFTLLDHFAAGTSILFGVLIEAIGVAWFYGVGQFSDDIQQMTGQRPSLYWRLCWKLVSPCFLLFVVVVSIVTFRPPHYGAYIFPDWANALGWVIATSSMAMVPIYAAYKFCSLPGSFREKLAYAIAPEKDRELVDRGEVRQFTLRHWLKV
In short: (§1)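 Broad binding screen of 44 targets (GPCRs, nuclear receptors, ion channels, monoamine transporters, enzymes) with racemic test compound at 10 uM. Read-out is % displacement of each target's standard radioligand. A positive hit is defined as more than 50% displacement.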

[13] = test system: rat smooth muscle; settings: compared to serotonin and (R)-DOM ref 11; cited from earlier work
[14] = target: T2, 5-HT2A receptor; test: SafetyScreen44 broad screen; format: binding; settings: 10 uM Ariadne; positive hit threshold
In short: as §1
Target sequence in this assay (P28223 whole entry): as the sequence (P28223 whole entry) above

[15] = target: dopamine 2 receptor (Homo sapiens, UniProt P14416); test: Activity at other aminergic receptors
Sequence of dopamine 2 receptor (P14416 whole entry): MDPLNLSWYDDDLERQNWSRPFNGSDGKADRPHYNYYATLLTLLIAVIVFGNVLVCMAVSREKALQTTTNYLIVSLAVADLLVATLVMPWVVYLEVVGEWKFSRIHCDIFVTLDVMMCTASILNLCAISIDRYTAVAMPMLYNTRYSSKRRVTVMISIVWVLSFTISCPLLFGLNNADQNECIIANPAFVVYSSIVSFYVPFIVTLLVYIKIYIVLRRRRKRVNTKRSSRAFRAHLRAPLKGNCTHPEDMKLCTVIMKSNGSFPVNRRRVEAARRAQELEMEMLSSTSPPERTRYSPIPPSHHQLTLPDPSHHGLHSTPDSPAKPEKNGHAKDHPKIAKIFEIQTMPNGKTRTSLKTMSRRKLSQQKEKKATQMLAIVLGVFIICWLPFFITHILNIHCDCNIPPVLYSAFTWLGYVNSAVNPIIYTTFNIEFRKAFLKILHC

[16] = target: serotonin transporter (SERT) (Homo sapiens, UniProt P31645); test: SafetyScreen44 broad screen; format: binding; settings: 10 uM
Sequence of serotonin transporter (SERT) (P31645 whole entry): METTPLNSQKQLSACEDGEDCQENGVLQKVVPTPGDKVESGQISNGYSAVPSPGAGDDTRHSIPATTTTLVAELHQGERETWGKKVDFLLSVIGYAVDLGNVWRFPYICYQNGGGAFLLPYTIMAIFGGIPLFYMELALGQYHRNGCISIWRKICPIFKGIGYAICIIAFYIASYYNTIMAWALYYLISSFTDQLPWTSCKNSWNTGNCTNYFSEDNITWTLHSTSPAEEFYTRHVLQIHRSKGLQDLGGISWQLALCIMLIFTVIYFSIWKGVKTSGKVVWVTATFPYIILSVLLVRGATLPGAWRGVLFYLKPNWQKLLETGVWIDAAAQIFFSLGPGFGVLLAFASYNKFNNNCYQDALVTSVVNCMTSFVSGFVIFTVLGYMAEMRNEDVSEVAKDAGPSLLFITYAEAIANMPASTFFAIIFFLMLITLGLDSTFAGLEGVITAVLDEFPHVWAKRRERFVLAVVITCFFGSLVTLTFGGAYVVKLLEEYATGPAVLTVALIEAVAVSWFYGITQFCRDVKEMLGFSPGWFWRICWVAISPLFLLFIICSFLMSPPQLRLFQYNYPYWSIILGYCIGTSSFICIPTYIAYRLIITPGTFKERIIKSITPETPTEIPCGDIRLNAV
In short: as §1

[17] = target: norepinephrine transporter (NET) (Homo sapiens, UniProt P23975); test: SafetyScreen44 broad screen; format: binding; settings: 10 uM
Sequence of norepinephrine transporter (NET) (P23975 whole entry): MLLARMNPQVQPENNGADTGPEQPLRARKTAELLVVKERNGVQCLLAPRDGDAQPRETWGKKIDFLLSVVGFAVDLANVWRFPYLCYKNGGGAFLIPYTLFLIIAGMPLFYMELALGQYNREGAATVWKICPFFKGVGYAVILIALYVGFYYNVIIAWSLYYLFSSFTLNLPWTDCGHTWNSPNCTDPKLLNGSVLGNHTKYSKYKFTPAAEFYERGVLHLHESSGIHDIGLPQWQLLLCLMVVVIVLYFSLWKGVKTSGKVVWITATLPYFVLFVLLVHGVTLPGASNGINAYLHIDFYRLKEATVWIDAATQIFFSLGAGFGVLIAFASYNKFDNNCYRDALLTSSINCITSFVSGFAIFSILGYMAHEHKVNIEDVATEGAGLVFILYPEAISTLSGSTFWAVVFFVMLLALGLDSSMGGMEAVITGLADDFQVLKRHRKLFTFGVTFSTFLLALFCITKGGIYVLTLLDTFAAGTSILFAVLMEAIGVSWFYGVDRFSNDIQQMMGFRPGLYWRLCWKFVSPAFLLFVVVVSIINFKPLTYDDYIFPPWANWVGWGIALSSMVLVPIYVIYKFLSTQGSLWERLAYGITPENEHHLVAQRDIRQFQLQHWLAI
In short: as §1

[18] = target: 5-HT1F receptor (Homo sapiens, UniProt P30939); test: 5-HTome G protein activation BRET screen; format: cell-based
Sequence of 5-HT1F receptor (P30939 whole entry): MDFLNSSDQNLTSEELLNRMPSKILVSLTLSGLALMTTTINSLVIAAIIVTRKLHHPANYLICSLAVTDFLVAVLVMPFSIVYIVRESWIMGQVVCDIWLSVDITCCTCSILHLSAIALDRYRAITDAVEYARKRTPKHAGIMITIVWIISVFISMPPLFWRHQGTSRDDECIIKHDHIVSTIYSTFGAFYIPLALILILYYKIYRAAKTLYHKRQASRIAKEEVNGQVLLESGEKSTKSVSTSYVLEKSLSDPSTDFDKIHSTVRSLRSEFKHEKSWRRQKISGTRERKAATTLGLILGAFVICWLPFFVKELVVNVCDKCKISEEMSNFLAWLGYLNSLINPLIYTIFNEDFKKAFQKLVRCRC
In short: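 Human 5-HT receptors (12 in the panel) are tested by G protein-dissociation BRET2. Cells are reverse-transfected about 48 h before assay with receptor:Gα-Rluc8:Beta:GFP2-γ (TRUPATH) at 1:1:1:1 and plated in 1% dFBS. Drug is added in HBSS/20 mM HEPES pH 7.4 with 0.3% BSA and 0.03% ascorbic acid, then incubated 60 min at 37°C. Coelenterazine 400a is 5 uM final. The 510/400 ratio is normalized to % positive control, with EC50/Emax from log(agonist) vs response. Three independent experiments in triplicate.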

[19] = Brain and plasma pharmacokinetic evaluation; format: in vivo, mouse; settings: brain and plasma PK
[20] = test system: cats; settings: in comparison to (R)-DOM ref 10; cited from earlier work
[21] = target: T1, 5-HT2B receptor; test: SafetyScreen44 broad screen; format: binding; settings: 10 uM Ariadne; positive hit threshold
In short: as §1

[22] = target: adrenergic receptors; test: Activity at other aminergic receptors; settings: no/low activity
[23] = target: T3, 5-HT2C receptor (Homo sapiens, UniProt P28335); test: G protein; format: cell-based
T3 sequence (P28335 33-458): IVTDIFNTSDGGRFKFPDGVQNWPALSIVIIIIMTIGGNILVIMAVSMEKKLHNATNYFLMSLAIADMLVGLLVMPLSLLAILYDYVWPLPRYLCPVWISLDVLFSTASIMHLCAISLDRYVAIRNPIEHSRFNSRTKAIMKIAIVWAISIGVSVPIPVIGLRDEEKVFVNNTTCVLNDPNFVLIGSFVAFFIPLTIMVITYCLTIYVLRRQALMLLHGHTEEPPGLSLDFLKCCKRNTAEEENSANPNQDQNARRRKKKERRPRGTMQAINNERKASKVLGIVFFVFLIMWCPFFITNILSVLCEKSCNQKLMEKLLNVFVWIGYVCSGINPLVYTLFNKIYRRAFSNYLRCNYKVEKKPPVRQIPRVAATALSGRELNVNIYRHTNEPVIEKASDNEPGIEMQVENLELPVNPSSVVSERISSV

[24] = test system: rats; settings: cited from earlier work; remark: listed apart in the source
[25] = test system: mice; test: Open field test; format: in vivo, mouse; settings: mouse, in vivo
[26] = test system: mice; settings: cited from earlier work
[27] = test system: 5-HT2C receptors; settings: cited from earlier work
[28] = phosphoinositide turnover ref 40

CCC(N)Cc1cc(OC)c(COC)cc1OC (stereo not shown) [4C-MOM]
HTR response ([1]; s.c.): only residual HTR
potency at 5-HT2B compared to Ariadne ([2]; Gq dissociation): twice as potent
less potent at 5-HT2A compared to Ariadne ([3]; Gq dissociation): approximately 2 fold

CCCc1cc(OC)c(CC(N)CC)cc1OC (stereo not shown) [4C-Pr]
loss in efficacy versus the alpha-methyl (DOx) counterpart ([3]; Gq dissociation): 15%
decrease in potency versus the alpha-methyl (DOx) counterpart [3]: 20-30 fold
decrease in potency versus the alpha-methyl (DOx) counterpart [4]: 10 fold
drop in efficacy versus the alpha-methyl (DOx) counterpart [4]: 15%

CCC(N)Cc1cc(OC)c(C(F)(F)F)cc1OC (stereo not shown) [4C-TFM]
HTR after pretreatment with 5-HT2A antagonist MDL100,907 (volinanserin) ([1]; MDL100907 0.01 and 0.032 mg/kg ip 15 min prior): completely inhibited

CCCC(N)Cc1cc(OC)c(C)cc1OC (stereo not shown) [5C-D]
HTR response ([1]; s.c.): indistinguishable from vehicle
decrease in potency relative to Ariadne ([3]; Figure 3D signaling assays): ~ 2 fold
drop in efficacy relative to Ariadne ([3]; Figure 3D signaling assays): ~ 15%

CCN(CC)CCc1c[nH]c2cc(F)ccc12 [6F-DET, 6-fluoro-diethyltryptamine]
Emax [5, 28]: 63%
drop in efficacy versus DET [5, 28]: 20%
weaker signaling potency (EC50 values) versus DET [5, 28]: 6 fold
affinity for 5-HT2A receptors, DET versus 6F-DET [6]: nearly identical affinity

CC[C@H](N)Cc1cc(OC)c(C)cc1OC [(S)-Ariadne]
pKi [7]: 6.66
pEC50 ([8]; read-out: EC50 (calcium flux)): 6.88
Emax (calcium flux) ([8]; relative to 5-HT): 63%

CCC(N)Cc1cc(OC)c(C)cc1OC.Cl (stereo not shown) [Ariadne hydrochloride]
subjective effect (online experience report) ([9]; 50 mg oral plus 25 mg at 90 min, person 77 kg ref 35): MDMA-like effect but no psychedelic effects

CCC(N)Cc1cc(OC)c(C)cc1OC (stereo not shown) [Ariadne, 2-amino-1-(2,5-dimethoxy-4-methylphenyl)-butane]
pEC50 [10]: < 5.00
substitution in LSD trained animals [11]: substituted responding in LSD trained animals
decrease in HTR count per 15 min compared to racemic DOPR ([1]; s.c.): > 3 fold
dose of peak (maximum) HTR ([1]; s.c.): 10 mg/kg
hallucinogenic / psychoactive effect ([9]; 32 mg p.o. ref 6): no hallucinogenic effect but a mild threshold psychoactive effect
subjective effect (online experience report) ([9]; 75 mg orally, male ref 36): mild MDMA-like effects, but no obvious hallucinogenic effect
subjective effect (online experience report) ([9]; 125 mg orally, female ref 37): unique hybrid between MDMA-like and DOX/psychedelic-like activity
dose leading to discernable psychoactive effects ([9]; aggregate of human data): > 50 mg
dose up to which no hallucinogenic effects were observed ([9]; aggregate of human data): 100 to 300 mg
activity at DAT [12]: essentially no activity
Emax [2]: > 70%
serotonergic-like spasmogenic effect [13]: weak serotonergic-like effect
displacement of standard radioligands [14]: more than 50%
pEC50 [15]: < 5.00
Emax [3]: > 70%
decrease in potency versus the alpha-methyl (DOx) counterpart [3]: 4-to-6 fold and 6 fold
Emax ([3]; read-out: Emax (Gq)): 80%
activity at SERT [16]: essentially no activity
activity at NET [17]: essentially no activity
selectivity of 5-HT2 agonism over 5-HT1F [18]: 0.5-1 log
brain penetration [19]: high brain penetration
combined score of DOM-like behavioral features [20]: low combined score of DOM-like behavioral features
displacement of standard radioligands [21]: more than 50%
pEC50 [22]: < 5.00
Emax [23]: > 70%
decrease in potency versus the alpha-methyl (DOx) counterpart [4]: ~ 4.5 fold
efficacy [4]: 83%
substitution for MDMA stimulus [24]: full substitution for MDMA stimulus

CCN(CC)CCc1c[nH]c2ccccc12 [DET, diethyltryptamine]
Emax [5, 28]: 82%
affinity for 5-HT2A receptors, DET versus 6F-DET [6]: nearly identical affinity

COc1cc(CC(C)N)c(OC)cc1I (stereo not shown) [DOI, reference compound]
increase in Gq dissociation potency compared to DOM ([3]; Gq dissociation): 20- to 30 fold

COc1cc(CC(C)N)c(OC)cc1C (stereo not shown) [DOM, 2,5-dimethoxy-4-methyl-amphetamine, reference compound]
dose producing classic hallucinogen effects [9]: > 3 mg
dose producing detectable psychoactive, sub-hallucinogenic effects [9]: 1 to 3 mg
potency relative to mescaline in humans ([9]; per oral administration ref 6): approximately 100 times
Emax ([3]; read-out: Emax (Gq)): 96%
efficacy [4]: 103%

CCCc1cc(OC)c(CC(C)N)cc1OC (stereo not shown) [DOPR, reference compound]
dose of peak (maximum) HTR ([1]; s.c.): 1 mg/kg
time to maximum HTR frequency post-drug administration ([1]; s.c.): 10 min
increase in Gq dissociation potency compared to DOM ([3]; Gq dissociation): 20- to 30 fold
time in the center of the arena [25]: trend for spending less time in the center of the arena

CCC(N)Cc1cc(OC)c(I)cc1OC (stereo not shown) [iodo-Ariadne]
increase in potency compared to Ariadne ([3]; Gq dissociation): > 10 fold
loss in efficacy versus the alpha-methyl (DOx) counterpart ([3]; Gq dissociation): 10%
decrease in potency versus the alpha-methyl (DOx) counterpart [3]: 10 fold
pEC50 ([3]; read-out: EC50 (Gq), Gq dissociation BRET): 7.80
decrease in potency versus the alpha-methyl (DOx) counterpart [4]: 5 fold
drop in efficacy versus the alpha-methyl (DOx) counterpart [4]: 20%

CN(C)CCc1c[nH]c2cccc(O)c12 [psilocin]
HTR counts [26]: 15-25 HTR events per 15 min
greater signaling potency in comparison to 6F-DET [5]: 15 fold
signaling efficacy ([5]; depending on the specific readout): 50-70%
greater affinity in comparison to 6F-DET [27]: 10 fold

CN(C)CCc1c[nH]c2cccc(OP(=O)(O)O)c12 [psilocybin]
HTR counts [26]: 15-25 HTR events per 15 min
